Values after ≈ are worked out from the molar mass of the structure shown.
Key:
Escherichia coli = assay: Antibacterial activity against Escherichia coli C7 after 18 hrs by broth microdilution method; assay type: functional; conditions: C7, 18 h
Streptococcus pneumoniae = assay: Antibacterial activity against Streptococcus pneumoniae D39 after 18 hrs by broth microdilution method; assay type: functional; conditions: D39, 18 h
Outline: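 CLSI broth microdilution with 2-fold dilutions from 0.06 to 64 μg/mL. Cation-adjusted Mueller–Hinton broth with 2.5% lysed horse blood, inoculum 5 × 10^5 CFU/mL, grown at 35 °C for 18 h in 5% CO2. MIC is the lowest concentration showing no visible growth.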

Staphylococcus aureus = assay: Antibacterial activity against Staphylococcus aureus CIP54.146 after 18 hrs by broth microdilution method; assay type: functional; conditions: CIP54.146, 18 h
Outline: (§1)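 CLSI broth microdilution with serial 2-fold dilutions from 0.06 to 64 μg/mL. Cation-adjusted Mueller–Hinton broth, inoculum 5 × 10^5 CFU/mL, incubated at 35 °C for 18 h. MIC taken as the lowest concentration with no visible growth.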

Enterococcus faecalis = assay: Antibacterial activity against Enterococcus faecalis ATCC 29212 after 18 hrs by broth microdilution method; assay type: functional; conditions: ATCC 29212, 18 h; outline: as §1
[1] = molecular target: T1, Enoyl-[acyl-carrier-protein] reductase [NADH] FabI (Escherichia coli K-12, UniProt P0AEK4); assay: Inhibition of Escherichia coli FabI using crotonoyl-CoA as substrate preincubated for 90 mins
T1 sequence (P0AEK4 whole entry): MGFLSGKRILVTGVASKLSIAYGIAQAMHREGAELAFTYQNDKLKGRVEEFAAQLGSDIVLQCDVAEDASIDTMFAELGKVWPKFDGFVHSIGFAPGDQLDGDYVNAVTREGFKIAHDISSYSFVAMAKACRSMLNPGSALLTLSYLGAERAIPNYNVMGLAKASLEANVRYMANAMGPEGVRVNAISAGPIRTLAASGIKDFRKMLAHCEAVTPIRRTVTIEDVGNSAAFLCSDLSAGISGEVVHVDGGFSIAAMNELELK
Outline: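 Recombinant C-terminal 6-His-tagged E. coli FabI (40 nM) in 50 mM Hepes pH 7.5, 100 μM DTT, 0.006% Triton X-100. Enzyme preincubated with 20 μM NADH, 10 μM NAD+ and inhibitor in DMSO for 90 min at room temperature. Reaction started with 50 μM crotonoyl-CoA. 6–10 concentrations; IC50 by Langmuir fit.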

[2] = molecular target: T2, Enoyl-[acyl-carrier-protein] reductase [NADPH] FabI (Staphylococcus aureus, UniProt Q6GI75); assay: Inhibition of Staphylococcus aureus recombinant FabI using trans-2-octenoyl N-acetylcysteamine thioester as substrate preincubated for 60 mins
T2 sequence (Q6GI75 whole entry): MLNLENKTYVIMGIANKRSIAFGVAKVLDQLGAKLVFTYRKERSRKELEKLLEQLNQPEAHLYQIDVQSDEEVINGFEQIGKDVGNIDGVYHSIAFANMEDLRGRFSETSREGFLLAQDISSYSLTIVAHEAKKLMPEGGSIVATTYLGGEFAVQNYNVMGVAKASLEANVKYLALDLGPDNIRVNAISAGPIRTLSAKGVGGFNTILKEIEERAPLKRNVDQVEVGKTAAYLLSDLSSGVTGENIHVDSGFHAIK
Outline: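 Recombinant S. aureus FabI (2 nM) in 50 mM ADA pH 6.5, 1 mM DTT, 0.006% Triton X-100, 50 mM NaCl. Preincubated 60 min at room temperature with 40 μM NADPH, 10 μM NADP+ and inhibitor in DMSO. Reaction started with 100 μM t-o-NAC. Inhibition versus untreated samples; IC50 by Langmuir fit.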

[3] = Cytotoxicity against human HepG2 cells; assay type: cell-based; conditions: read-out: ED50 (the source's name)

MIC (Escherichia coli)	MIC (Streptococcus pneumoniae)	MIC (Staphylococcus aureus)	MIC (Enterococcus faecalis)	IC50 [1]	IC50 [2]	SMILES	CC50 [3]
16 µg/mL (≈ 38.4 µM)	> 32 µg/mL	0.25 µg/mL (≈ 0.6 µM)	> 32 µg/mL	150 nM	–	CCc1ccc(Oc2ccc(S(=O)(=O)NCCc3ccccn3)cc2F)c(O)c1	–
16 µg/mL (≈ 55.9 µM)	> 32 µg/mL	4 µg/mL (≈ 14 µM)	> 32 µg/mL	5200 nM	–	Oc1cc(Cn2cncn2)ccc1Oc1cccc(F)n1	–
1 µg/mL (≈ 4.31 µM)	16 µg/mL (≈ 68.9 µM)	0.062 µg/mL (≈ 0.267 µM)	32 µg/mL (≈ 138 µM)	–	37 nM	CCc1cc(O)c(Oc2ccccc2)cc1F	16 µg/mL (≈ 68.9 µM)
0.25 µg/mL (≈ 0.999 µM)	32 µg/mL (≈ 128 µM)	0.031 µg/mL (≈ 0.124 µM)	32 µg/mL (≈ 128 µM)	–	8 nM	CCc1cc(O)c(Oc2ccccc2F)cc1F	16 µg/mL (≈ 63.9 µM)
16 µg/mL (≈ 54.7 µM)	> 32 µg/mL	0.25 µg/mL (≈ 0.855 µM)	> 32 µg/mL	810 nM	–	CCc1ccc(Oc2ccc(S(C)(=O)=O)cc2)c(O)c1	–
16 µg/mL (≈ 55.3 µM)	16 µg/mL (≈ 55.3 µM)	0.25 µg/mL (≈ 0.864 µM)	> 32 µg/mL	850 nM	–	CCCNc1ccc(Oc2ccc(CC)cc2O)c(F)c1	–
> 32 µg/mL	> 32 µg/mL	4 µg/mL (≈ 10.3 µM)	> 32 µg/mL	6100 nM	–	CCc1ccc(Oc2ccc(N3CC(CNC(C)=O)OC3=O)cc2F)c(O)c1 (centres undefined)	–
0.25 µg/mL (≈ 1.04 µM)	64 µg/mL (≈ 267 µM)	0.25 µg/mL (≈ 1.04 µM)	> 32 µg/mL	550 nM	–	Oc1cc(Cl)ccc1Oc1cccc(F)n1	–
4 µg/mL (≈ 16.2 µM)	64 µg/mL (≈ 259 µM)	0.25 µg/mL (≈ 1.01 µM)	> 32 µg/mL	–	–	CCCc1ccc(Oc2cccc(F)n2)c(O)c1	–
16 µg/mL (≈ 42.3 µM)	> 32 µg/mL	0.25 µg/mL (≈ 0.661 µM)	> 32 µg/mL	380 nM	–	CCc1ccc(Oc2ccc(S(=O)(=O)CCC3OCCO3)cc2)c(O)c1	–
1 µg/mL (≈ 3.65 µM)	16 µg/mL (≈ 58.3 µM)	0.062 µg/mL (≈ 0.226 µM)	16 µg/mL (≈ 58.3 µM)	110 nM	–	CCc1ccc(Oc2ccc(C(C)=O)cc2F)c(O)c1	–
4 µg/mL (≈ 15.3 µM)	> 32 µg/mL	1 µg/mL (≈ 3.83 µM)	> 32 µg/mL	570 nM	–	CC(C)Cc1ccc(Oc2cccc(F)n2)c(O)c1	–
4 µg/mL (≈ 13.9 µM)	> 64 µg/mL	0.25 µg/mL (≈ 0.87 µM)	> 32 µg/mL	–	–	Oc1cc(CC(F)(F)F)ccc1Oc1cccc(F)n1	–
> 32 µg/mL	> 32 µg/mL	16 µg/mL (≈ 56.1 µM)	> 32 µg/mL	44000 nM	–	CCCc1ccc(Oc2cccc(NC(C)=O)c2)c(O)c1	–
16 µg/mL (≈ 64.2 µM)	> 32 µg/mL	4 µg/mL (≈ 16 µM)	> 32 µg/mL	14000 nM	–	COCc1ccc(Oc2cccc(F)n2)c(O)c1	–
4 µg/mL (≈ 17.4 µM)	> 32 µg/mL	0.25 µg/mL (≈ 1.09 µM)	> 32 µg/mL	160 nM	–	CCc1ccc(Oc2ccccc2N)c(O)c1	–
> 32 µg/mL	> 32 µg/mL	4 µg/mL (≈ 17 µM)	> 32 µg/mL	29000 nM	–	OCc1ccc(Oc2cccc(F)n2)c(O)c1	–
4 µg/mL (≈ 15.5 µM)	> 32 µg/mL	0.25 µg/mL (≈ 0.968 µM)	> 32 µg/mL	230 nM	–	CCCc1ccc(Oc2ccc(OC)cc2)c(O)c1	–
1 µg/mL (≈ 3.22 µM)	> 32 µg/mL	0.25 µg/mL (≈ 0.806 µM)	> 32 µg/mL	140 nM	–	CCc1ccc(Oc2ccc(S(C)(=O)=O)cc2F)c(O)c1	–
16 µg/mL (≈ 45 µM)	> 32 µg/mL	0.25 µg/mL (≈ 0.703 µM)	> 32 µg/mL	1200 nM	–	CCc1ccc(Oc2ccc(S(=O)(=O)NCCO)cc2F)c(O)c1	–
> 32 µg/mL	> 32 µg/mL	8 µg/mL (≈ 27.2 µM)	> 32 µg/mL	–	180 nM	CCc1cc(O)c(Oc2ccc(C(=O)O)cc2F)cc1F	> 32 µg/mL
4 µg/mL (≈ 17.1 µM)	> 64 µg/mL	0.25 µg/mL (≈ 1.07 µM)	> 32 µg/mL	590 nM	–	CCc1ccc(Oc2cccc(F)n2)c(O)c1	–

MIC (Escherichia coli)	MIC (Streptococcus pneumoniae)	MIC (Staphylococcus aureus)	MIC (Enterococcus faecalis)	IC50 [1]	IC50 [2]	SMILES	CC50 [3]
8 µg/mL (≈ 22.3 µM)	> 32 µg/mL	1 µg/mL (≈ 2.79 µM)	> 32 µg/mL	–	28 nM	CCc1ccc(Oc2ccc(C(=O)N3CCNC(=O)C3)cc2F)c(O)c1	> 32 µg/mL
8 µg/mL (≈ 26 µM)	> 32 µg/mL	1 µg/mL (≈ 3.25 µM)	> 32 µg/mL	–	82 nM	CCc1cc(O)c(Oc2ccc(C(=O)NC)cc2F)cc1F	> 32 µg/mL
16 µg/mL (≈ 61.9 µM)	> 32 µg/mL	1 µg/mL (≈ 3.87 µM)	> 32 µg/mL	3100 nM	–	CCCc1ccc(Oc2cccc(OC)c2)c(O)c1	–
16 µg/mL (≈ 73 µM)	> 32 µg/mL	4 µg/mL (≈ 18.2 µM)	> 32 µg/mL	3500 nM	–	Cc1ccc(Oc2cccc(F)n2)c(O)c1	–
0.25 µg/mL (≈ 0.995 µM)	> 32 µg/mL	0.062 µg/mL (≈ 0.247 µM)	> 32 µg/mL	–	13 nM	CCc1cc(O)c(Oc2cccnc2F)cc1F	–
> 32 µg/mL	> 32 µg/mL	> 32 µg/mL	> 32 µg/mL	–	> 100000 nM	CCc1cc(O)c(Oc2ccc[nH]c2=O)cc1F	–
16 µg/mL (≈ 56.1 µM)	> 32 µg/mL	1 µg/mL (≈ 3.51 µM)	> 32 µg/mL	–	–	Oc1cc(C(F)=C(F)F)ccc1Oc1cccc(F)n1	–
8 µg/mL (≈ 27.1 µM)	16 µg/mL (≈ 54.2 µM)	8 µg/mL (≈ 27.1 µM)	> 32 µg/mL	6500 nM	–	Cc1ccc(-c2ccc(Oc3cccc(F)n3)c(O)c2)cc1	–
16 µg/mL (≈ 45.5 µM)	> 32 µg/mL	1 µg/mL (≈ 2.85 µM)	> 32 µg/mL	2300 nM	–	CCc1ccc(Oc2ccc(NS(=O)(=O)C3CC3)cc2F)c(O)c1	–
> 32 µg/mL	> 32 µg/mL	4 µg/mL (≈ 16.4 µM)	> 32 µg/mL	112000 nM	–	CCc1ccc(Oc2ccccc2NC)c(O)c1	–
> 32 µg/mL	16 µg/mL (≈ 52.7 µM)	1 µg/mL (≈ 3.3 µM)	> 32 µg/mL	14000 nM	–	CCc1ccc(Oc2ccc(/C(C)=N/OC)cc2F)c(O)c1	–
1 µg/mL (≈ 3.52 µM)	64 µg/mL (≈ 225 µM)	0.25 µg/mL (≈ 0.88 µM)	> 32 µg/mL	120 nM	–	Oc1cc(Br)ccc1Oc1cccc(F)n1	–
0.25 µg/mL (≈ 1.01 µM)	> 32 µg/mL	0.5 µg/mL (≈ 2.01 µM)	> 32 µg/mL	–	56 nM	CCc1cc(O)c(Oc2cccnc2N)cc1F	–
1 µg/mL (≈ 3.63 µM)	8 µg/mL (≈ 29.1 µM)	0.062 µg/mL (≈ 0.225 µM)	32 µg/mL (≈ 116 µM)	–	31 nM	CCc1cc(O)c(Oc2ccc(C#N)cc2F)cc1F	16 µg/mL (≈ 58.1 µM)
> 32 µg/mL	> 32 µg/mL	4 µg/mL (≈ 12.7 µM)	> 32 µg/mL	6900 nM	–	Oc1cc(CCCn2cncn2)ccc1Oc1cccc(F)n1	–
> 32 µg/mL	> 32 µg/mL	16 µg/mL (≈ 56.1 µM)	> 32 µg/mL	56000 nM	–	Oc1cc(Cn2ccnc2)ccc1Oc1cccc(F)n1	–
4 µg/mL (≈ 10.6 µM)	> 32 µg/mL	0.25 µg/mL (≈ 0.664 µM)	> 32 µg/mL	–	–	CCc1cc(O)c(Oc2ccc(C(=O)N3CCNC(=O)C3)cc2F)cc1F	> 32 µg/mL
16 µg/mL (≈ 52.8 µM)	> 32 µg/mL	1 µg/mL (≈ 3.3 µM)	> 32 µg/mL	3400 nM	–	Oc1cc(C(O)C(F)(F)F)ccc1Oc1cccc(F)n1 (centres undefined)	–
> 32 µg/mL	> 32 µg/mL	> 32 µg/mL	> 32 µg/mL	–	21000 nM	CCc1cc(OC)c(Oc2ccc(C(N)=O)cc2F)cc1F	> 32 µg/mL
1 µg/mL (≈ 3.21 µM)	> 32 µg/mL	0.25 µg/mL (≈ 0.803 µM)	> 32 µg/mL	860 nM	–	CCc1ccc(Oc2ccc(S(N)(=O)=O)cc2F)c(O)c1	–
16 µg/mL (≈ 65.8 µM)	16 µg/mL (≈ 65.8 µM)	1 µg/mL (≈ 4.11 µM)	> 32 µg/mL	42000 nM	–	CCc1ccc(Oc2cc(C)ccc2N)c(O)c1	–
4 µg/mL (≈ 11.3 µM)	16 µg/mL (≈ 45.3 µM)	0.062 µg/mL (≈ 0.175 µM)	> 32 µg/mL	240 nM	–	CCCNS(=O)(=O)c1ccc(Oc2ccc(CC)cc2O)c(F)c1	–

SMILES	MIC (Escherichia coli)	MIC (Streptococcus pneumoniae)	MIC (Staphylococcus aureus)	MIC (Enterococcus faecalis)	IC50 [1]	IC50 [2]	CC50 [3]
CCc1ccc(Oc2ccc(NCCCO)cc2F)c(O)c1	16 µg/mL (≈ 52.4 µM)	> 32 µg/mL	0.25 µg/mL (≈ 0.819 µM)	> 32 µg/mL	1000 nM	–	–
Oc1cc(Cl)ccc1Oc1ccc(Cl)cc1Cl [TRICLOSAN]	0.125 µg/mL (≈ 0.432 µM)	8 µg/mL (≈ 27.6 µM)	0.031 µg/mL (≈ 0.107 µM)	2 µg/mL (≈ 6.91 µM)	–	–	2 µg/mL (≈ 6.91 µM)

Reference: ChEMBL document CHEMBL2176870 (J Med Chem, 2012)
